Columns and labels:
[1] = substrate: CC1=C(CCC(=O)NCCCNCCCNC(=O)CCC2=C(C)C(=O)c3ccccc3C2=O)C(=O)c2ccccc2C1=O; assay: Vmax is the maximum velocity of the TcTR (Trypanosoma cruzi trypanothione reductase) catalyzed NADPH oxidation.
[2] = substrate: CC1=C(CCCCCC(=O)NCCCCNCCCNC(=O)CCCCCC2=C(C)C(=O)c3cccc(O)c3C2=O)C(=O)c2c(O)cccc2C1=O; assay: as above
[3] = substrate: CC1=C(CCCCC(=O)NCCCNCCCNC(=O)CCCCC2=C(C)C(=O)c3ccccc3C2=O)C(=O)c2ccccc2C1=O; assay: as above
[4] = substrate: CC1=C(CCCC(=O)NCCCCNCCCNC(=O)CCCC2=C(C)C(=O)c3cccc(O)c3C2=O)C(=O)c2c(O)cccc2C1=O; assay: as above
[5] = substrate: CC1=C(CCC(=O)NCCCNCCCNC(=O)CCC2=C(C)C(=O)c3ccccc3C2=O)C(=O)c2ccccc2C1=O; assay: (§1) The Michaelis-Menten constant for NADPH oxidation by TcTR (Trypanosoma cruzi trypanothione reductase)
Method in brief: (§2)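 Recombinant TcTR (0.6 U) in 20 mM Hepes, 1 mM EDTA, 0.15 M KCl, pH 7.25 at 22 °C, with 200 µM NADPH and naphthoquinone at five concentrations (0–100 µM) in 1% DMSO. NADPH oxidation at 340 nm; intrinsic oxidase rate not subtracted. Km and Vmax from nonlinear Michaelis–Menten fit; kcat and kcat/Km calculated.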

[6] = substrate: CC1=C(CCCC(=O)NCCCNCCCNC(=O)CCCC2=C(C)C(=O)c3ccccc3C2=O)C(=O)c2ccccc2C1=O; assay: as §1
Method in brief: as §2

[7] = substrate: CC1=C(CCCCCC(=O)NCCCCNCCCNC(=O)CCCCCC2=C(C)C(=O)c3cccc(O)c3C2=O)C(=O)c2c(O)cccc2C1=O; assay: as §1
Method in brief: as §2

[8] = substrate: CC1=C(CCCCC(=O)NCCCN2CCN(CCCNC(=O)CCCCC3=C(C)C(=O)c4cccc(O)c4C3=O)CC2)C(=O)c2c(O)cccc2C1=O; assay: as §1
Method in brief: as §2

[9] = substrate: CC1=C(CCCCCC(=O)NCCCNCCCNC(=O)CCCCCC2=C(C)C(=O)c3ccccc3C2=O)C(=O)c2ccccc2C1=O; assay: as §1
Method in brief: as §2

[10] = substrate: CC1=C(CCCCC(=O)NCCCNCCCNC(=O)CCCCC2=C(C)C(=O)c3cccc(O)c3C2=O)C(=O)c2c(O)cccc2C1=O; assay: as §1
Method in brief: as §2

[11] = substrate: CC1=C(CCCCC(=O)NCCCN2CCN(CCCNC(=O)CCCCC3=C(C)C(=O)c4ccccc4C3=O)CC2)C(=O)c2ccccc2C1=O; assay: as §1
Method in brief: as §2

[12] = substrate: CC1=CC(=O)c2c(O)cccc2C1=O; assay: as §1
Method in brief: as §2

[13] = substrate: CC1=C(CCCCC(=O)NCCCCNCCCNC(=O)CCCCC2=C(C)C(=O)c3cccc(O)c3C2=O)C(=O)c2c(O)cccc2C1=O; assay: as §1
Method in brief: as §2

[14] = substrate: CC1=C(CCCCCC(=O)NCCCN2CCN(CCCNC(=O)CCCCCC3=C(C)C(=O)c4ccccc4C3=O)CC2)C(=O)c2ccccc2C1=O; assay: as §1
Method in brief: as §2

[15] = substrate: CC1=C(CCC(=O)NCCCNCCCNC(=O)CCC2=C(C)C(=O)c3cccc(O)c3C2=O)C(=O)c2c(O)cccc2C1=O; assay: as §1
Method in brief: as §2

[16] = substrate: CC1=C(CCCCCC(=O)NCCCCNCCCNC(=O)CCCCCC2=C(C)C(=O)c3ccccc3C2=O)C(=O)c2ccccc2C1=O; assay: as §1
Method in brief: as §2

[17] = substrate: CC1=C(CCCCC(=O)NCCCCNCCCNC(=O)CCCCC2=C(C)C(=O)c3ccccc3C2=O)C(=O)c2ccccc2C1=O; assay: as §1
Method in brief: as §2

[18] = substrate: CC1=C(CCCC(=O)NCCCCNCCCNC(=O)CCCC2=C(C)C(=O)c3ccccc3C2=O)C(=O)c2ccccc2C1=O; assay: as §1
Method in brief: as §2

[19] = substrate: CC1=CC(=O)c2ccccc2C1=O; assay: as §1
Method in brief: as §2

[20] = substrate: CC1=C(CCCCCC(=O)NCCCN2CCN(CCCNC(=O)CCCCCC3=C(C)C(=O)c4cccc(O)c4C3=O)CC2)C(=O)c2c(O)cccc2C1=O; assay: as §1
Method in brief: as §2

[21] = substrate: CC1=C(CCCC(=O)NCCCN2CCN(CCCNC(=O)CCCC3=C(C)C(=O)c4ccccc4C3=O)CC2)C(=O)c2ccccc2C1=O; assay: as §1
Method in brief: as §2

[22] = substrate: CC1=C(CCC(=O)NCCCN2CCN(CCCNC(=O)CCC3=C(C)C(=O)c4cccc(O)c4C3=O)CC2)C(=O)c2c(O)cccc2C1=O; assay: as §1
Method in brief: as §2

[23] = substrate: CC1=C(CCC(=O)NCCCCNCCCNC(=O)CCC2=C(C)C(=O)c3cccc(O)c3C2=O)C(=O)c2c(O)cccc2C1=O; assay: as §1
Method in brief: as §2

[24] = substrate: CC1=C(CCC(=O)NCCCCNCCCNC(=O)CCC2=C(C)C(=O)c3ccccc3C2=O)C(=O)c2ccccc2C1=O; assay: as §1
Method in brief: as §2

[25] = substrate: CC1=C(CCCC(=O)NCCCNCCCNC(=O)CCCC2=C(C)C(=O)c3cccc(O)c3C2=O)C(=O)c2c(O)cccc2C1=O; assay: as §1
Method in brief: as §2

[26] = substrate: CC1=C(CCCCC(=O)NCCCNCCCNC(=O)CCCCC2=C(C)C(=O)c3ccccc3C2=O)C(=O)c2ccccc2C1=O; assay: as §1
Method in brief: as §2

[27] = substrate: CC1=C(CCCCCC(=O)NCCCNCCCNC(=O)CCCCCC2=C(C)C(=O)c3cccc(O)c3C2=O)C(=O)c2c(O)cccc2C1=O; assay: as §1
Method in brief: as §2

[28] = substrate: CC1=C(CCC(=O)NCCCN2CCN(CCCNC(=O)CCC3=C(C)C(=O)c4ccccc4C3=O)CC2)C(=O)c2ccccc2C1=O; assay: as §1
Method in brief: as §2

[29] = substrate: CC1=C(CCCC(=O)NCCCCNCCCNC(=O)CCCC2=C(C)C(=O)c3cccc(O)c3C2=O)C(=O)c2c(O)cccc2C1=O; assay: as §1
Method in brief: as §2

[30] = substrate: CC1=C(CCCC(=O)NCCCN2CCN(CCCNC(=O)CCCC3=C(C)C(=O)c4cccc(O)c4C3=O)CC2)C(=O)c2c(O)cccc2C1=O; assay: as §1
Method in brief: as §2

[31] = substrate: CC1=C(CCCCC(=O)NCCCN2CCN(CCCNC(=O)CCCCC3=C(C)C(=O)c4cccc(O)c4C3=O)CC2)C(=O)c2c(O)cccc2C1=O; assay: (§3) Vmax is the maximum velocity of the TcTR (Trypanosoma cruzi trypanothione reductase) catalyzed NADH oxidation.
[32] = substrate: CC1=C(CCCCCC(=O)NCCCNCCCNC(=O)CCCCCC2=C(C)C(=O)c3ccccc3C2=O)C(=O)c2ccccc2C1=O; assay: as §3

B1: Trypanothione reductase (Trypanosoma cruzi), P28593 (protein)
chain: MMSKIFDLVVIGAGSGGLEAAWNAATLYKKRVAVIDVQMVHGPPFFSALGGTCVNVGCVPKKLMVTGAQYMEHLRESAGFGWEFDRTTLRAEWKKLIAVKDEAVLNINKSYEEMFRDTEGLEFFLGWGSLESKNVVNVRESADPASAVKERLETENILLASGSWPHMPNIPGIEHCISSNEAFYLPEPPRRVLTVGGGFISVEFAGIFNAYKPKDGQVTLCYRGEMILRGFDHTLREELTKQLTANGIQILTKENPAKVELNADGSKSVTFESGKKMDFDLVMMAIGRSPRTKDLQLQNAGVMIKNGGVQVDEYSRTNVSNIYAIGDVTNRVMLTPVAINEAAALVDTVFGTNPRKTDHTRVASAVFSIPPIGTCGLIEEVASKRYEVVAVYLSSFTPLMHNISGSKYKTFVAKIITNHSDGTVLGVHLLGDNAPEIIQGVGICLKLNAKISDFYNTIGVHPTSAEELCSMRTPSYYYVKGEKMEKPSEASL
With B1 the Vmax [1] was 1.3 µmol/min/mg, the Vmax [2] was 5.91 µM/min/mg and the Vmax [3] was 0.34 µM/min/mg. It also gave a Vmax [4] of 4 µM/min/mg, a Km [5] of 47 µM and a Km [6] of 23 µM. For the same protein, the Km [7] was 37 µM, the Km [8] was 17 µM and the Km [9] was 3 µM. It also gave a Km [10] of 28 µM, a Km [11] of 16 µM and a Km [12] of 15 µM. For the same protein, the Km [13] was 20 µM, the Km [14] was 12 µM and the Km [15] was 230 µM. The Km [16] was 21 µM, the Km [17] was 16 µM and the Km [18] was 74 µM. It also gave a Km [19] of 21 µM, a Km [20] of 8 µM and a Km [21] of 12 µM. The Km [22] was 78 µM, the Km [23] was 48 µM and the Km [24] was 30 µM. The Km [25] was 55 µM, the Km [26] was 37 µM and the Km [27] was 28 µM. For the same protein, the Km [28] was 14 µM, the Km [29] was 93 µM and the Km [30] was 52 µM. For the same protein, the Vmax [31] was 5.13 µM/min/mg and the Vmax [32] was 0.09 µM/min/mg.

Source: ChEMBL document CHEMBL1134791, “2- and 3-substituted 1,4-naphthoquinone derivatives as subversive substrates of trypanothione reductase and lipoamide dehydrogenase from Trypanosoma cruzi: synthesis and correlation between redox cycling activities and in vitro cytotoxicity” (J Med Chem, 2001)
